Test results from paper PMC7080202 (Medicinal Chemistry Research, 2013).
“Also recorded” adds a separate entry of the source. Where two headings read alike, the source gives them in different places.

What was measured:
[1] = test system: Cytomegalovirus Davis strain; assay: microbe, parasite or virus in culture; format: cell-based; settings: Human betaherpesvirus 5, HEL, read-out: EC50 Cytomegalovirus Davis strain
[2] = test system: Herpes simplex virus-1 (KOS); assay: microbe, parasite or virus in culture; format: cell-based, herpes simplex virus type 1; settings: Human alphaherpesvirus 1, HEL, read-out: EC50 Herpes simplex virus-1 (KOS)
[3] = test system: Herpes simplex virus-2 (G); assay: microbe, parasite or virus in culture; format: cell-based, herpes simplex virus type 2; settings: Human alphaherpesvirus 2, HEL, read-out: EC50 Herpes simplex virus-2 (G)
Vaccinia virus = assay: microbe, parasite or virus in culture; format: cell-based; settings: Orthopoxvirus vaccinia, HEL, read-out: EC50 Vaccinia virus
[4] = test system: Vesicular stomatitis virus; assay: microbe, parasite or virus in culture; format: cell-based; settings: Vesicular stomatitis virus, HEL, read-out: EC50 Vesicular stomatitis virus
[5] = test system: Herpes simplex virus-1TK-KOS ACV^r; assay: microbe, parasite or virus in culture; format: cell-based, herpes simplex virus type 1; settings: Human alphaherpesvirus 1, HEL, read-out: EC50 Herpes simplex virus-1TK-KOS ACV^r
Feline herpes virus = assay: Antiviral CPE assay, feline herpes virus in CRFK cells; format: cell-based; settings: CRFK, read-out: EC50 Feline herpes virus
Coxsackie virus B4 [6] = assay: microbe, parasite or virus in culture; format: cell-based; settings: Enterovirus B, B4, HeLa, read-out: Antiviral activity EC50 Coxsackie virus B4
Para-influenza-3 virus = assay: organism not typed; format: cell-based, parainfluenza-3 virus; settings: Vero, read-out: Antiviral activity EC50 Para-influenza-3 virus
Reovirus-1 = assay: organism not typed; format: cell-based; settings: Vero, read-out: Antiviral activity EC50 Reovirus-1
Sindbis virus = assay: microbe, parasite or virus in culture; format: cell-based; settings: Sindbis virus, Vero, read-out: Antiviral activity EC50 Sindbis virus
Coxsackie virus B4 [7] = assay: microbe, parasite or virus in culture; format: cell-based; settings: Enterovirus B, B4, Vero, read-out: Antiviral activity EC50 Coxsackie virus B4
Punta Toro virus = assay: microbe, parasite or virus in culture; format: cell-based; settings: Punta Toro virus, Vero, read-out: Antiviral activity EC50 Punta Toro virus
Influenza B = assay: Anti-influenza virus activity, influenza B in MDCK cells; format: cell-based, influenza B virus B/Hong Kong/5/72; settings: Influenza B virus, MDCK
[8] = test system: Human embryonic lung cell cultures; assay: Cytotoxicity; format: cell-based
In short: (§1)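 Cell cultures incubated with varying concentrations of test compound, then examined by microscopy. MCC is the lowest concentration that causes a microscopically detectable alteration of normal cell morphology. HEL, Vero and HeLa lines were monitored regularly for mycoplasma and found free of it.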

[9] = test system: Crandell-Rees feline kidney cells; assay: Cytotoxicity; format: cell-based
HeLa cell cultures = assay: Cytotoxicity; format: cell-based
In short: as §1

Vero cell cultures = assay: Cytotoxicity; format: cell-based
In short: as §1

[10] = test system: mouse-skin papillomas induced by DMBA and TPA; assay: Two-stage mouse-skin carcinogenesis test; format: in vivo
In short: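 Specific pathogen-free female ICR mice, 6 weeks old, about 30 g, 15 per group, kept at 24 ± 2 °C. Shaved backs were initiated with DMBA (100 μg, 390 nmol) in 0.1 ml acetone. One week later, TPA (1 μg, 1.7 nmol) in acetone was applied twice weekly. Test compound (85 nmol) in 0.1 ml acetone was applied topically 1 h before each TPA. Papillomas were scored weekly for 20 weeks as % mice bearing papillomas and mean papillomas per mouse.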

MDCK cells = settings: microscopically detectable alteration of normal cell morphology
in vitro = settings: dog
Influenza A H1N1 subtype = assay: Anti-influenza virus activity, influenza A H1N1 in MDCK cells; format: cell-based, influenza A virus A/Puerto Rico/8/34 (H1N1); settings: H1N1, H3N2 and influenza B; below the non-toxic concentration of 100 µM
[11] = read-out: Antiviral EC50 Influenza B MTS
[12] = read-out: Antiviral EC50 Influenza B Visual CPE score

## Cc1ccc2c(c1)/C(=N/NC(=O)N/N=C1\C(=O)Nc3ccc(C)cc31)C(=O)N2 [6c, 1,3-Bis({[(3Z)-5-methyl-2-oxo-2,3-dihydro-1H-indol-3-ylidene]amino})urea]
[1]
  EC50: > 100 µM
[2]
  EC50: > 100 µM
[3]
  EC50: > 100 µM
Vaccinia virus
  EC50: > 100 µM
[4]
  EC50: > 100 µM
[5]
  EC50: > 100 µM
Feline herpes virus
  EC50: 55.1 µM
Coxsackie virus B4 [6]
  EC50: > 100 µM
Para-influenza-3 virus
  EC50: > 20 µM
Reovirus-1
  EC50: > 20 µM
Sindbis virus
  EC50: > 20 µM
Coxsackie virus B4 [7]
  EC50: > 20 µM
Punta Toro virus
  EC50: > 20 µM
Influenza B; [11]
  EC50: > 20 µM
Influenza B; [12]
  EC50: > 20 µM
[8]
  Minimum cytotoxic concentration: >100 µM
[9]
  Minimum cytotoxic concentration: >100 µM
HeLa cell cultures
  Minimum cytotoxic concentration: >100 µM
Vero cell cultures
  Minimum cytotoxic concentration: 100 µM
[10]; 85 nmol topical
  chemoprevention / anti-tumor promoting activity (in words): highest chemoprevention activity; also recorded: stronger chemoprevention activity
[10]; 85 nmol topical before each TPA, during weeks 10–15
  percentage of papilloma-bearing mice: 40–70%
[10]; 85 nmol topical, week 18
  percentage of papilloma-bearing mice: 90%
[10]; 85 nmol topical, week 20
  papillomas/mouse: 5.1 papillomas/mouse
  percentage of papilloma-bearing mice: 100%
MDCK cells
  Cytotoxicity Minimum cytotoxic concentration: ≥20
In vitro
  CC50: 46 µM

## CCC(CC)O[C@@H]1C=C(C(=O)O)C[C@H](N)[C@H]1NC(C)=O [Oseltamivir carboxylate, reference compound]
Influenza B; [11]
  EC50: 2.5 ± 0.7 µM
Influenza B; [12]
  EC50: 6.7 ± 5.3 µM
MDCK cells
  Cytotoxicity Minimum cytotoxic concentration: >100
In vitro
  CC50: > 100 µM

## NC12CC3CC(CC(C3)C1)C2 [Amantadine, reference compound]
Influenza B; [11]
  EC50: > 200 µM
Influenza B; [12]
  EC50: > 200 µM
MDCK cells
  Cytotoxicity Minimum cytotoxic concentration: >200
In vitro
  CC50: > 200 µM

## Nc1nc(O)c2ncn(COC(CO)CO)c2n1 [Ganciclovir, reference compound]
[1]
  EC50: 5.5 ± 2.36 µM
[2]
  EC50: 0.02 µM
[3]
  EC50: 0.01 µM
Vaccinia virus
  EC50: > 100 µM
[4]
  EC50: > 100 µM
[5]
  EC50: 4 µM
Feline herpes virus
  EC50: 1.4 µM
[8]
  Minimum cytotoxic concentration: >350 µM
[9]
  Minimum cytotoxic concentration: >100 µM

## Nc1ncnc2c1ncn2C[C@H](O)CO [(S)-DHPA, reference compound]
Coxsackie virus B4 [6]
  EC50: > 250 µM
Para-influenza-3 virus
  EC50: > 250 µM
Reovirus-1
  EC50: > 250 µM
Sindbis virus
  EC50: > 250 µM
Coxsackie virus B4 [7]
  EC50: > 250 µM
Punta Toro virus
  EC50: > 250 µM
HeLa cell cultures
  Minimum cytotoxic concentration: >250 µM
Vero cell cultures
  Minimum cytotoxic concentration: >250 µM

## NC(=O)c1ncn([C@@H]2O[C@H](CO)[C@@H](O)[C@H]2O)n1 [Ribavirin, reference compound]
Coxsackie virus B4 [6]
  EC50: 112 µM
Sindbis virus
  EC50: > 250 µM
Coxsackie virus B4 [7]
  EC50: 250 µM
Influenza B; [11]
  EC50: 2.45 ± 0.25 µM
Influenza B; [12]
  EC50: 2.4 ± 1.6 µM
HeLa cell cultures
  Minimum cytotoxic concentration: >250 µM
Vero cell cultures
  Minimum cytotoxic concentration: >250 µM
MDCK cells
  Cytotoxicity Minimum cytotoxic concentration: >100

## CC(N)C12CC3CC(CC(C3)C1)C2 (centres unmarked) [Rimantadine, reference compound]
Influenza B; [11]
  EC50: > 200 µM
Influenza B; [12]
  EC50: > 200 µM
MDCK cells
  Cytotoxicity Minimum cytotoxic concentration: >200
In vitro
  CC50: > 200 µM

## O=C1Nc2ccccc2/C1=N/NC(=S)N/N=C1\C(=O)Nc2ccccc21 [6e, 1,3-Bis({[(3Z)-2-oxo-2,3-dihydro-1H-indol-3-ylidene]amino})thiourea]
[1]
  EC50: > 20 µM
[2]
  EC50: > 100 µM
[3]
  EC50: > 100 µM
Vaccinia virus
  EC50: > 100 µM
[4]
  EC50: > 100 µM
[5]
  EC50: > 100 µM
Feline herpes virus
  EC50: > 100 µM
Coxsackie virus B4 [6]
  EC50: > 100 µM
Influenza A H1N1 subtype
  anti-influenza activity (in words): some activity
Influenza B; [11]
  EC50: 48 ± 31 µM
Influenza B; [12]
  EC50: 39 ± 5.5 µM
[8]
  Minimum cytotoxic concentration: 100 µM
[9]
  Minimum cytotoxic concentration: >100 µM
HeLa cell cultures
  Minimum cytotoxic concentration: >100 µM
Vero cell cultures
  Minimum cytotoxic concentration: 100 µM
MDCK cells
  Cytotoxicity Minimum cytotoxic concentration: >100
In vitro
  CC50: > 100 µM

## O=C(N/N=C1\C(=O)Nc2ccc(Cl)cc21)N/N=C1\C(=O)Nc2ccc(Cl)cc21 [6b, 1,3-Bis({[(3Z)-5-chloro-2-oxo-2,3-dihydro-1H-indol-3-ylidene]amino})urea]
[1]
  EC50: > 20 µM
[2]
  EC50: > 100 µM
[3]
  EC50: > 100 µM
Vaccinia virus
  EC50: > 100 µM
[4]
  EC50: > 100 µM
[5]
  EC50: > 100 µM
Feline herpes virus
  EC50: 19.7 µM
Coxsackie virus B4 [6]
  EC50: > 100 µM
Para-influenza-3 virus
  EC50: > 20 µM
Reovirus-1
  EC50: > 20 µM
Sindbis virus
  EC50: > 20 µM
Coxsackie virus B4 [7]
  EC50: > 20 µM
Punta Toro virus
  EC50: > 20 µM
Influenza B; [11]
  EC50: > 100 µM
Influenza B; [12]
  EC50: > 100 µM
[8]
  Minimum cytotoxic concentration: 100 µM
[9]
  Minimum cytotoxic concentration: >100 µM
HeLa cell cultures
  Minimum cytotoxic concentration: >100 µM
Vero cell cultures
  Minimum cytotoxic concentration: 100 µM
[10]; 85 nmol topical
  chemoprevention / anti-tumor promoting activity (in words): moderate protection
[10]; 85 nmol topical, 10 weeks of promotion
  papillomas/mouse: 1.2 papillomas/mouse
[10]; 85 nmol topical, 15 weeks of promotion
  papillomas/mouse: 3.9 papillomas/mouse
[10]; 85 nmol topical, after week 17
  percentage of papillomas (mice with papillomas): 100%
[10]; 85 nmol topical, week 20
  papillomas/mouse: 6.1 papillomas/mouse
MDCK cells
  Cytotoxicity Minimum cytotoxic concentration: >100
In vitro
  CC50: > 100 µM

## O=c1[nH]c(=O)n([C@H]2C[C@H](O)[C@@H](CO)O2)cc1/C=C/Br [Brivudin, reference compound]
[2]
  EC50: 0.04 µM
[3]
  EC50: 112 µM
Vaccinia virus
  EC50: 4 µM
[4]
  EC50: > 250 µM
[5]
  EC50: 50 µM
[8]
  Minimum cytotoxic concentration: >300 µM

## O=C(N/N=C1\C(=O)Nc2ccccc21)N/N=C1\C(=O)Nc2ccccc21 [6a, 1,3-Bis({[(3Z)-2-oxo-2,3-dihydro-1H-indol-3-ylidene]amino})urea]
[1]
  EC50: > 100 µM
[2]
  EC50: > 100 µM
[3]
  EC50: > 100 µM
Vaccinia virus
  EC50: > 100 µM
[4]
  EC50: > 100 µM
[5]
  EC50: > 100 µM
Feline herpes virus
  EC50: > 100 µM
Coxsackie virus B4 [6]
  EC50: > 100 µM
Influenza B; [11]
  EC50: > 100 µM
Influenza B; [12]
  EC50: > 100 µM
[8]
  Minimum cytotoxic concentration: ≥100 µM
[9]
  Minimum cytotoxic concentration: >100 µM
HeLa cell cultures
  Minimum cytotoxic concentration: >100 µM
Vero cell cultures
  Minimum cytotoxic concentration: 100 µM
MDCK cells
  Cytotoxicity Minimum cytotoxic concentration: >100
In vitro
  CC50: > 100 µM

## Nc1ccn(C[C@@H](CO)OCP(=O)(O)O)c(=O)n1 [Cidofovir, reference compound]
[1]
  EC50: 0.78 ± 0.49 µM
[2]
  EC50: 2 µM
[3]
  EC50: 1 µM
Vaccinia virus
  EC50: 22 µM
[4]
  EC50: > 250 µM
[5]
  EC50: 0.9 µM
[8]
  Minimum cytotoxic concentration: >300 µM

## O=C1/C(=N\NC(=S)NN=Cc2ccccc2)c2ccccc2N1Cc1ccccc1 [4g, 3-{[(3Z)-1-benzyl-2-oxo-2,3-dihydro-1H-indol-3-ylidene]amino}-1-[(phenylmethylidene)amino]thiourea]
[1]
  EC50: > 100 µM
[2]
  EC50: > 100 µM
[3]
  EC50: > 100 µM
Vaccinia virus
  EC50: > 100 µM
[4]
  EC50: > 100 µM
[5]
  EC50: > 100 µM
Feline herpes virus
  EC50: > 100 µM
Coxsackie virus B4 [6]
  EC50: > 20 µM
Para-influenza-3 virus
  EC50: > 100 µM
Reovirus-1
  EC50: > 100 µM
Sindbis virus
  EC50: > 100 µM
Coxsackie virus B4 [7]
  EC50: > 100 µM
Punta Toro virus
  EC50: > 100 µM
Influenza B; [11]
  EC50: > 100 µM
Influenza B; [12]
  EC50: > 100 µM
[8]
  Minimum cytotoxic concentration: ≥100 µM
[9]
  Minimum cytotoxic concentration: ≥100 µM
HeLa cell cultures
  Minimum cytotoxic concentration: 100 µM
Vero cell cultures
  Minimum cytotoxic concentration: >100 µM
MDCK cells
  Cytotoxicity Minimum cytotoxic concentration: >100
In vitro
  CC50: > 100 µM

## Nc1nc2c(ncn2COCCO)c(=O)[nH]1 [Acyclovir, reference compound]
[2]
  EC50: 0.4 µM
[3]
  EC50: 0.2 µM
Vaccinia virus
  EC50: > 250 µM
[4]
  EC50: > 250 µM
[5]
  EC50: 22 µM
